# Test system: not listed separately
# Assay: Ratio of drug level in brain to plasma in rat administered as iv bolus measured after 0.25 to 1 hr post dosing
# Format: ADME, organism-based
# Conditions: brain and plasma, read-out: BPR
# In short: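 Rats given an iv bolus; brain and plasma levels taken at 0.25 or 1 h post-dose to give the brain/plasma ratio; mean of n = 3.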
row,SMILES,Kp
1,CC(C)N1CCN(c2c(F)cccc2C2SC(CC(=O)N3CCC(N4CCc5ccccc5NC4=O)CC3)C(=O)N2CCC(C)(C)C)CC1 (stereo unspecified),1.51
2,CC(C)(C)CCN1C(=O)[C@H](CC(=O)N2CCC(N3CCc4ccccc4NC3=O)CC2)S[C@@H]1c1cccc(F)c1N1CCN(C(C)(C)C)CC1,0.53
3,NCCCC[C@H](NC(=O)[C@@H](Cc1cc(Br)c(O)c(Br)c1)NC(=O)N1CCC(N2Cc3ccccc3NC2=O)CC1)C(=O)N1CCN(c2ccncc2)CC1 [OLCEGEPANT],< 0.03
4,O=C(N[C@@H]1CC[C@@H](c2cccc(F)c2F)CN(CC(F)(F)F)C1=O)N1CCC(n2c(=O)[nH]c3ncccc32)CC1 [TELCAGEPANT],0.03

# Test system: not listed separately
# Assay: Clearance in iv dosed rat
# Format: ADME, organism-based
# Conditions: in vivo
row,SMILES,clearance
1,NCCCC[C@H](NC(=O)[C@@H](Cc1cc(Br)c(O)c(Br)c1)NC(=O)N1CCC(N2Cc3ccccc3NC2=O)CC1)C(=O)N1CCN(c2ccncc2)CC1 [OLCEGEPANT],65 mL/min/kg

# Test system: Rattus norvegicus
# Assay: Cmax in rat at 10 mg/kg, po
# Format: ADME, organism-based
# Parameters: dose 10 mg/kg, route oral
# Conditions: in vivo
# In short: (§1)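 Rats dosed orally at 10 mg/kg, in suspension vehicle or in 40% PEG400/10% TPGS/water depending on compound; mean of n = 3.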
row,SMILES,Cmax
1,CC(C)N1CCN(c2c(F)cccc2C2SC(CC(=O)N3CCC(N4CCc5ccccc5NC4=O)CC3)C(=O)N2CCC(C)(C)C)CC1 (stereo unspecified),120 ng/mL
2,CC(C)(C)CCN1C(=O)[C@H](CC(=O)N2CCC(N3CCc4ccccc4NC3=O)CC2)S[C@@H]1c1cccc(F)c1N1CCN(C(C)(C)C)CC1,410 ng/mL
3,O=C(N[C@@H]1CC[C@@H](c2cccc(F)c2F)CN(CC(F)(F)F)C1=O)N1CCC(n2c(=O)[nH]c3ncccc32)CC1 [TELCAGEPANT],550 ng/mL

# Test system: Rattus norvegicus
# Assay: Cmax in rat at 30 mg/kg, po
# Format: ADME, organism-based
# Parameters: dose 30 mg/kg, route oral
# Conditions: in vivo
# In short: (§2)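 Rats dosed at 30 mg/kg in 10% TPGS suspension; mean of n = 3.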
row,SMILES,Cmax
1,CN1CCN(c2ccccc2C2SC(CC(=O)N3CCC(N4Cc5ccccc5NC4=O)CC3)C(=O)N2CCC(C)(C)C)CC1 (stereo unspecified),260 ng/mL

# Test system: Rattus norvegicus
# Assay: AUC in rat at 30 mg/kg, po
# Format: ADME, organism-based, Plasma
# Parameters: dose 30 mg/kg, route oral
# Conditions: in vivo
# In short: as §2
row,SMILES,AUC
1,CN1CCN(c2ccccc2C2SC(CC(=O)N3CCC(N4Cc5ccccc5NC4=O)CC3)C(=O)N2CCC(C)(C)C)CC1 (stereo unspecified),1600 ng·h/mL

# Test system: Rattus norvegicus
# Assay: Cmax in po dosed rat
# Format: ADME, organism-based
# Parameters: route oral
# Conditions: in vivo
row,SMILES,Cmax
1,NCCCC[C@H](NC(=O)[C@@H](Cc1cc(Br)c(O)c(Br)c1)NC(=O)N1CCC(N2Cc3ccccc3NC2=O)CC1)C(=O)N1CCN(c2ccncc2)CC1 [OLCEGEPANT],870 ng/mL

# Test system: Rattus norvegicus
# Assay: AUC in po dosed rat
# Format: ADME, organism-based, Plasma
# Conditions: in vivo
row,SMILES,AUC
1,NCCCC[C@H](NC(=O)[C@@H](Cc1cc(Br)c(O)c(Br)c1)NC(=O)N1CCC(N2Cc3ccccc3NC2=O)CC1)C(=O)N1CCN(c2ccncc2)CC1 [OLCEGEPANT],260 ng·h/mL

# Test system: Rattus norvegicus
# Assay: AUC in rat at 10 mg/kg, po
# Format: ADME, organism-based, Plasma
# Parameters: dose 10 mg/kg, route oral
# Conditions: in vivo
# In short: as §1
row,SMILES,AUC
1,CC(C)N1CCN(c2c(F)cccc2C2SC(CC(=O)N3CCC(N4CCc5ccccc5NC4=O)CC3)C(=O)N2CCC(C)(C)C)CC1 (stereo unspecified),650 ng·h/mL
2,CC(C)(C)CCN1C(=O)[C@H](CC(=O)N2CCC(N3CCc4ccccc4NC3=O)CC2)S[C@@H]1c1cccc(F)c1N1CCN(C(C)(C)C)CC1,530 ng·h/mL
3,O=C(N[C@@H]1CC[C@@H](c2cccc(F)c2F)CN(CC(F)(F)F)C1=O)N1CCC(n2c(=O)[nH]c3ncccc32)CC1 [TELCAGEPANT],3320 ng·h/mL

# Test system: Rattus norvegicus
# Assay: Oral bioavailability in rat at 30 mg/kg
# Format: ADME, organism-based
# Conditions: in vivo
# In short: as §2
row,SMILES,F
1,CN1CCN(c2ccccc2C2SC(CC(=O)N3CCC(N4Cc5ccccc5NC4=O)CC3)C(=O)N2CCC(C)(C)C)CC1 (stereo unspecified),53%

# Test system: Rattus norvegicus
# Assay: Oral bioavailability in rat at 10 mg/kg
# Format: ADME, organism-based
# Conditions: in vivo
# In short: as §1
row,SMILES,F
1,CC(C)N1CCN(c2c(F)cccc2C2SC(CC(=O)N3CCC(N4CCc5ccccc5NC4=O)CC3)C(=O)N2CCC(C)(C)C)CC1 (stereo unspecified),32%
2,CC(C)(C)CCN1C(=O)[C@H](CC(=O)N2CCC(N3CCc4ccccc4NC3=O)CC2)S[C@@H]1c1cccc(F)c1N1CCN(C(C)(C)C)CC1,13%
3,O=C(N[C@@H]1CC[C@@H](c2cccc(F)c2F)CN(CC(F)(F)F)C1=O)N1CCC(n2c(=O)[nH]c3ncccc32)CC1 [TELCAGEPANT],45%

# Test system: not listed separately
# Assay: Oral bioavailability in rat
# Format: ADME, organism-based
# Conditions: in vivo
row,SMILES,bioavailability
1,NCCCC[C@H](NC(=O)[C@@H](Cc1cc(Br)c(O)c(Br)c1)NC(=O)N1CCC(N2Cc3ccccc3NC2=O)CC1)C(=O)N1CCN(c2ccncc2)CC1 [OLCEGEPANT],< 1%

# Biological target: T1, Calcitonin gene-related peptide type 1 receptor (Homo sapiens, UniProt O60894+Q16602)
# T1 sequence (Q16602 whole entry, one chain of several): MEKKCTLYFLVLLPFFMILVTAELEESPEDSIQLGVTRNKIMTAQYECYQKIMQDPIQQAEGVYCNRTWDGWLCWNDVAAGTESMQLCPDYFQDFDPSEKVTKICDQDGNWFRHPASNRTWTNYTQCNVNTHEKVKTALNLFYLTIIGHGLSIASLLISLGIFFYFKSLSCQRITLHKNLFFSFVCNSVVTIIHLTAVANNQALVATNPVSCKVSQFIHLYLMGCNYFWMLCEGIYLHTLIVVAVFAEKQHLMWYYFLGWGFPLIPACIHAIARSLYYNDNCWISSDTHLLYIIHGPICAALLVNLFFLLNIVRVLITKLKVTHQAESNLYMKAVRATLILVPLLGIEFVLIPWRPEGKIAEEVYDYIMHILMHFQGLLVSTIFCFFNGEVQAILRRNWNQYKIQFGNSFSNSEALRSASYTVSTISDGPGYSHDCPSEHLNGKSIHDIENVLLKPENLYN
# Assay: Displacement of [125I]CGRP from CGRP receptor in human SK-N-MC cell membranes preincubated for 30 mins followed by radioligand addition measured after 2 hrs by liquid scintillation counting
# Conditions: not given
row,SMILES,Ki
1,O=C(CC1SC(c2ccccc2)N(C2CC2)C1=O)N1CCC(N2Cc3ccccc3NC2=O)CC1 (stereo unspecified),865 nM
2,O=C(CC1SC(c2ccccc2)N(CC2CC2)C1=O)N1CCC(N2Cc3ccccc3NC2=O)CC1 (stereo unspecified),45 nM
3,CCCCN1C(=O)C(CC(=O)N2CCC(N3Cc4ccccc4NC3=O)CC2)SC1c1ccccc1 (stereo unspecified),64 nM
4,CC(C)CN1C(=O)C(CC(=O)N2CCC(N3Cc4ccccc4NC3=O)CC2)SC1c1ccccc1 (stereo unspecified),32 nM
5,CC(C)(C)N1C(=O)C(CC(=O)N2CCC(N3Cc4ccccc4NC3=O)CC2)SC1c1ccccc1 (stereo unspecified),1880 nM
6,O=C(CC1SC(c2ccccc2)N(CC(F)(F)F)C1=O)N1CCC(N2Cc3ccccc3NC2=O)CC1 (stereo unspecified),763 nM
7,COCCN1C(=O)C(CC(=O)N2CCC(N3Cc4ccccc4NC3=O)CC2)SC1c1ccccc1 (stereo unspecified),124 nM
8,CCN(CC)CCN1C(=O)C(CC(=O)N2CCC(N3Cc4ccccc4NC3=O)CC2)SC1c1ccccc1 (stereo unspecified),303 nM
9,CC(c1ccccc1)N1C(=O)C(CC(=O)N2CCC(N3Cc4ccccc4NC3=O)CC2)SC1c1ccccc1 (stereo unspecified),297 nM
10,O=C(CC1SC(c2ccccc2)N(C2CCCCC2)C1=O)N1CCC(N2Cc3ccccc3NC2=O)CC1 (stereo unspecified),88 nM
11,O=C(CC1SC(c2ccccc2)N(CC2CCCO2)C1=O)N1CCC(N2Cc3ccccc3NC2=O)CC1 (stereo unspecified),68 nM
12,CC(C)(C)CN1C(=O)C(CC(=O)N2CCC(N3Cc4ccccc4NC3=O)CC2)SC1c1ccccc1 (stereo unspecified),9 nM
13,O=C(CC1SC(c2ccccc2)N(c2ccccc2)C1=O)N1CCC(N2Cc3ccccc3NC2=O)CC1 (stereo unspecified),806 nM
14,O=C(CC1SC(c2ccccc2)N(Cc2ccc(F)cc2)C1=O)N1CCC(N2Cc3ccccc3NC2=O)CC1 (stereo unspecified),56 nM
15,O=C(CC1SC(c2ccccc2)N(Cc2cccnc2)C1=O)N1CCC(N2Cc3ccccc3NC2=O)CC1 (stereo unspecified),260 nM
16,O=C(CC1SC(c2ccccc2)N(CCc2ccccn2)C1=O)N1CCC(N2Cc3ccccc3NC2=O)CC1 (stereo unspecified),202 nM
17,CC(C)(C)CCN1C(=O)C(CC(=O)N2CCC(N3Cc4ccccc4NC3=O)CC2)SC1c1ccccc1F (stereo unspecified),54 nM
18,CC(C)N1CCN(c2c(F)cccc2C2SC(CC(=O)N3CCC(N4CCc5ccccc5NC4=O)CC3)C(=O)N2CCC(C)(C)C)CC1 (stereo unspecified),0.02 nM

# Biological target: T1, Calcitonin gene-related peptide type 1 receptor
# Assay: Antagonist activity at CGRP receptor in human SK-N-MC cells assessed as inhibition of CGRP-stimulated cAMP production preincubated for 30 mins followed by CGRP addition measured after 3 hrs by beta-lactamase reporter gene-based FRET assay
# Format: functional, cell-based
# Conditions: not given
# In short: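 SK-N-MC cells (endogenous CGRP receptor) transduced with retroviral cAMP-responsive-promoter β-lactamase reporter; 30,000 cells/well grown overnight in MEM+10% FBS, 37 °C, 5% CO2. Medium swapped to MEM+1% FBS with compound, 30 min pre-incubation; CGRP added (final 200 pM), 3 h at 37 °C. CCF4/AM FRET substrate added, 2 h at room temperature, fluorescence read; n ≥ 3.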
row,SMILES,IC50
1,O=C(CC1SC(c2ccccc2)N(C2CC2)C1=O)N1CCC(N2Cc3ccccc3NC2=O)CC1 (stereo unspecified),5150 nM
2,O=C(CC1SC(c2ccccc2)N(CC2CC2)C1=O)N1CCC(N2Cc3ccccc3NC2=O)CC1 (stereo unspecified),840 nM
3,CCCCN1C(=O)C(CC(=O)N2CCC(N3Cc4ccccc4NC3=O)CC2)SC1c1ccccc1 (stereo unspecified),320 nM
4,CC(C)CN1C(=O)C(CC(=O)N2CCC(N3Cc4ccccc4NC3=O)CC2)SC1c1ccccc1 (stereo unspecified),370 nM
5,CC(C)(C)N1C(=O)C(CC(=O)N2CCC(N3Cc4ccccc4NC3=O)CC2)SC1c1ccccc1 (stereo unspecified),7600 nM
6,O=C(CC1SC(c2ccccc2)N(CC(F)(F)F)C1=O)N1CCC(N2Cc3ccccc3NC2=O)CC1 (stereo unspecified),4540 nM
7,COCCN1C(=O)C(CC(=O)N2CCC(N3Cc4ccccc4NC3=O)CC2)SC1c1ccccc1 (stereo unspecified),1220 nM
8,CCN(CC)CCN1C(=O)C(CC(=O)N2CCC(N3Cc4ccccc4NC3=O)CC2)SC1c1ccccc1 (stereo unspecified),4880 nM
9,CC(c1ccccc1)N1C(=O)C(CC(=O)N2CCC(N3Cc4ccccc4NC3=O)CC2)SC1c1ccccc1 (stereo unspecified),940 nM
10,O=C(CC1SC(c2ccccc2)N(C2CCCCC2)C1=O)N1CCC(N2Cc3ccccc3NC2=O)CC1 (stereo unspecified),710 nM
11,O=C(CC1SC(c2ccccc2)N(CC2CCCO2)C1=O)N1CCC(N2Cc3ccccc3NC2=O)CC1 (stereo unspecified),520 nM
12,CC(C)(C)CN1C(=O)C(CC(=O)N2CCC(N3Cc4ccccc4NC3=O)CC2)SC1c1ccccc1 (stereo unspecified),250 nM
13,O=C(CC1SC(c2ccccc2)N(c2ccccc2)C1=O)N1CCC(N2Cc3ccccc3NC2=O)CC1 (stereo unspecified),2940 nM
14,O=C(CC1SC(c2ccccc2)N(Cc2ccc(F)cc2)C1=O)N1CCC(N2Cc3ccccc3NC2=O)CC1 (stereo unspecified),750 nM
15,O=C(CC1SC(c2ccccc2)N(Cc2cccnc2)C1=O)N1CCC(N2Cc3ccccc3NC2=O)CC1 (stereo unspecified),800 nM
16,O=C(CC1SC(c2ccccc2)N(CCc2ccccn2)C1=O)N1CCC(N2Cc3ccccc3NC2=O)CC1 (stereo unspecified),1370 nM
17,CC(C)(C)CCN1C(=O)C(CC(=O)N2CCC(N3Cc4ccccc4NC3=O)CC2)SC1c1ccccc1F (stereo unspecified),180 nM
18,CC(C)N1CCN(c2c(F)cccc2C2SC(CC(=O)N3CCC(N4CCc5ccccc5NC4=O)CC3)C(=O)N2CCC(C)(C)C)CC1 (stereo unspecified),1 nM

# Source: ChEMBL document CHEMBL3112499, “Identification of potent CNS-penetrant thiazolidinones as novel CGRP receptor antagonists” (Bioorg Med Chem Lett, 2014)
